Assay outcomes as filed in PubChem BioAssay.
KCNK3 block – human KCNK3 channel inhibition, primary screen. O14649. CHO-KCNK3 thallium flux, FluxOR fluorescence; active compounds read low. B-score at 10 µM. hit rate 0.84% among 340,000;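 active = B-score under library mean minus 4 SD, starting fluorescence ratio at most library mean plus 5 SD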;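 also: more negative B-score means stronger inhibition of thallium flux through KCNK3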
KCNQ1 block – inhibitors of human KCNQ1 potassium channel. CHO-K1 KCNQ1, FluxOR thallium flux fluorescence; active compounds read high. B-score at 10 µM. hit rate 1.3% among 310,000. AID 2642;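 active = compounds whose thallium flux B-score, printed positive for inhibition, exceeds three library SD while starting fluorescence stays within three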;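 also: channel opened by potassium depolarization with thallium stimulus after 20 min compound exposure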
KCNK9 inh – inhibitors of human KCNK9 two-pore domain potassium channel; AID 488922; B-score at 10 µM; HEK293 KCNK9, FluxOR thallium flux fluorescence; active compounds read low; hit rate 1.2% among 310,000; Q9NPC2;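 active = ratio B-score over 3 SD below the library mean, with starting fluorescence within 5 SD of its mean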;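 also: negative B-score means less thallium flux so channel inhibition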
Target sequence (Q9NPC2 whole entry, looked up, the tested form may be a part): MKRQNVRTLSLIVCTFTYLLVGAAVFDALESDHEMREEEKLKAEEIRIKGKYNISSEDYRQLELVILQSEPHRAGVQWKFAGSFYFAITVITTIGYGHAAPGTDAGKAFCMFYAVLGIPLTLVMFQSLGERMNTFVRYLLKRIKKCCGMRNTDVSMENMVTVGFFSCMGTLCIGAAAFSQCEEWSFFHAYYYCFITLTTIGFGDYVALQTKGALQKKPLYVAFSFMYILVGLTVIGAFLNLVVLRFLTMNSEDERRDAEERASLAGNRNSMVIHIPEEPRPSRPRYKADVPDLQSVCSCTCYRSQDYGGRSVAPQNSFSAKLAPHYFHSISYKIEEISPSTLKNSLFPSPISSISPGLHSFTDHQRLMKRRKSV
Kir21 inh – inhibitors of mouse Kir2.1 inward-rectifier potassium channel; P35561; HEK293-Kir2.1, FluxOR thallium flux fluorescence; active compounds read low; B-score at 10 µM; hit rate 0.85% among 310,000; AID 1672;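 active = fluorescence ratio B-score at or below minus 3 SD of library scores, with starting-brightness B-score within 2 SD, cut at about -4.2 in these data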;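 also: channel flux triggered by added potassium and thallium sulfate stimulus; B-score of peak minus minimum fluorescence over baseline after thallium stimulus; more negative B-score means stronger Kir2.1 block with less thallium influx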
hERG protect – shields human hERG channel from block by proarrhythmic agents. hit rate 0.51% among 310,000. Q12809. activation (rescue from dofetilide block), less the hit threshold, % at 10 µM. AID 1511. CHO-hERG, FluxOR thallium flux, dofetilide IC70 present;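 active = activation above the mean of controls blocked by dofetilide plus 5 SD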;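 also: thallium influx through hERG after potassium depolarization seen as dye fluorescence rise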
KCNQ1 pot – human KCNQ1 channel potentiation or activation; P51787; CHO-K1 KCNQ1, thallium flux FluxOR fluorescence; active compounds read high; B-score at 10 µM; hit rate 0.35% among 310,000; AID 2648;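 active = fluorescence ratio B-score, a plate-corrected score, at least three library SD, with initial intensity B-score within 5 SD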
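System: Stable KCNQ1 CHO-K1 line | Incubation: 90 min dye loading and 20 min compound exposure, both at room temperature | Measure: Ratio B score | Medium: Assay buffer for compound exposure, DMSO matched across wells | Compound dosing: Single-concentration screen | Probe or stimulus: K+/Tl+ depolarizing stimulus | Measured by: Kinetic FluxOR fluorescence, 10 s baseline plus 110 s post-stimulus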
KCNQ1 block val – human KCNQ1 channel inhibition, validation assay. inhibition, % at 10 µM. KCNQ1 cell line, FluxOR thallium flux fluorescence. shares compounds with KCNQ1 block. hit rate 93% among 1,600;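 active = primary screen active, with duplicate mean exceeding buffer control mean plus 3 SD of buffer wells, cut at about 28% in these data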
CHO KCNQ1 ctr – KCNQ1 inhibitor counter-screen hit in parental CHO cells; shares compounds with KCNQ1 block; parental CHO-K1, FluxOR thallium flux fluorescence ratio; active compounds read low; zero means no signal rise above baseline; fluorescence ratio (Tl flux) at 10 µM; hit rate 21% among 1,600;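 active = mean of duplicate thallium-flux fluorescence ratios in parental host cells more than 5 SD below the buffer control mean, cut at about 0.38 in these data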;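 also: ratio is peak minus minimum fluorescence divided by baseline fluorescence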
KCNQ1 APC inh – human KCNQ1 inhibition validated by electrophysiology. shares compounds with KCNQ1 block. KCNQ1-CHO cells, automated patch clamp current. calls only at 10 µM. hit rate 20% among 490;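 active = KCNQ1 current drop exceeding 3 SD of negative control wells, seen in both duplicate runs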;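 also: steady state current during a 2 s step from -80 to +40 mV; negative values mean current inhibition and positive values mean potentiation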
KCNQ2 spec – selectivity of KCNQ1 inhibitors: inhibition of rat KCNQ2 channel; shares compounds with KCNQ1 block; KCNQ2 cells, FluxOR thallium flux fluorescence; AID 651746; inhibition, % at 10 µM; hit rate 71% among 1,600;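 active = mean percent inhibition of the KCNQ2 thallium signal more than 5 SD above the buffer-only control wells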;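 also: KCNQ2 expressed in CHO cells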
KCNQ1 KCNE1 spec – KCNQ1 inhibitor that also blocks human KCNQ1/KCNE1 channel. shares compounds with KCNQ1 block. KCNQ1/KCNE1 cells, FluxOR thallium flux fluorescence. inhibition, % at 10 µM. hit rate 77% among 1,600. AID 652147;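 active = mean percent inhibition of duplicate wells above the buffer-only control mean plus 3 SD of those controls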
A number is an active result; – = inactive; · = no result shown; + = active, no number. A selection: hits, their analogues and other compounds. The true share with any hit is near 3.7%.

SMILES	KCNK3 block	KCNQ1 block	KCNK9 inh	Kir21 inh	hERG protect	KCNQ1 pot	KCNQ1 block val	CHO KCNQ1 ctr	KCNQ2 spec	KCNQ1 KCNE1 spec	others
C#CCOCCOCCOCCNc1nc(N2CCN(C(=O)C([C@@H](C)CC)n3cc(C(N)CC(C)C)nn3)CC2)nc(N2CCN(C(=O)[C@H](CCC(=O)O)n3cc(C(N)Cc4ccc(O)cc4)nn3)CC2)n1 (stereo partly drawn)	–	–	–	–	–	–	·	·	·	·
O=C(C1COc2ccccc2O1)N1CCN(Cc2ccc(Br)cc2F)CC1 (stereo not drawn)	–	8	–	–	–	–	60	–	108%	80%
COc1cccc(C(=O)Nc2ccc3nc(N4CCOCC4)cc(C)c3c2)c1	–	7	–	–	–	–	+	–	–	–	KCNQ1 APC inh=–
COC(=O)c1ccc([C@H](NC(=O)c2ccco2)[C@]2(C)C[C@H]2C2CCCCC2)cc1	–	6	–	–	–	–	122	0.34	107%	168%
Cc1onc(-c2ccccc2)c1CNS(=O)(=O)c1ccccc1	–	–	–	–	–	–	·	·	·	·
CN(C)S(=O)(=O)c1ccc(Cl)c(NC(=O)COC(=O)c2cc(-c3ccccc3)nc3ccccc23)c1	–	6	–	–	–	–	60	–	74%	74%
COc1ccc(SCCN2CC[C@@H](C(C)(C)C)CCC2=O)cc1	–	·	·	·	·	·	·	·	·	·
CCSc1nnc(NC(=O)NC(CC)(C(F)(F)F)C(F)(F)F)s1	–	7	–	–	–	–	57	–	–	91%
CCN(CC)CCN(C(=O)c1ccc2ncsc2c1)c1nc2cc3c(cc2s1)OCO3	–	10	–	–	–	–	92	–	89%	120%	KCNQ1 APC inh=+
Cc1cc(Cl)c(OCCOCCN2CCN(C)CC2)c(Br)c1	–	–	–	–	–	–	·	·	·	·
COc1cccc(N2CCN(C(=O)c3cc4cc(Cl)ccc4[nH]3)CC2)c1	–	–	–	–	–	–	·	·	·	·
COc1ccc(Nc2ccccc2NC(=O)c2ccccc2Br)cc1	–	11	–	–	–	–	89.0	–	94.3%	89.5%
Fc1ccccc1N1CCN(c2nc3ccccc3n3nnnc23)CC1	–	7	–	–	–	–	76	–	71%	84%
O=C(c1cccc(C(F)(F)F)c1)C1CCCN(C(=O)c2cc(C3CC3)[nH]n2)C1 (stereo not drawn)	–	–	–	–	–	–	·	·	·	·
CC(C)CN1C(=O)C(=O)N(CC(=O)N(C)CC(=O)Nc2ccc(F)cc2)C1=O	–	·	·	·	·	·	·	·	·	·
Nn1c(SC/C=C/c2ccccc2)nnc1-c1ccco1	–	–	–	–	–	–	·	·	·	·
CCCCCC(=O)NC(=S)NC1C2CC3CC(C2)CC1C3 (stereo not drawn)	–	7	–	–	–	–	66	–	79%	64%
CCOC(=O)c1cc(C#N)c(Oc2ccc(F)cc2)nc1-c1ccccc1	–	9	–	–	–	–	70	0.38	76%	104%
CN1C2CCC1/C(=C/c1cccn1C)C(=O)/C2=C\c1cccn1C	–	17	–	–	–	–	+	0.14	–	–
COc1cc(NC(=O)c2cc(-c3cccnc3)nc3ccc(Br)cc23)cc(OC)c1	–	–	–	–	–	–	·	·	·	·
Cc1cccc(N(Cc2ccccc2)C(=O)C2CCN(C(=O)c3ccccc3C)CC2)c1	–	·	·	·	·	·	·	·	·	·
Cc1nn(-c2ccccc2)c(Cl)c1C(=O)OCC(=O)NCCc1ccc(S(N)(=O)=O)cc1	–	·	·	·	·	·	·	·	·	·
CCOc1ccc(C(=O)Nc2nnc(NC(=S)Nc3ccccc3)s2)cc1	–	–	–	–	–	–	·	·	·	·
